ChEMBL document CHEMBL3232963, “Discovery of a potent and selective α3β4 nicotinic acetylcholine receptor antagonist from an α-conotoxin synthetic combinatorial library” (J Med Chem, 2014)
The source made the active and inactive calls. The rule behind the calls is not given here. Bridge positions count the residues as written; N and C are the ends. Square brackets hold non-standard residues; d marks the D form. Peptide text beside a SMILES is read from it. Nle = CCCC[C@H](N)C(=O)O; Nva = CCC[C@H](N)C(=O)O; Abu = CC[C@H](N)C(=O)O

Experiments:
Format in all cases: cell-based
[1] = biological target: Neuronal acetylcholine receptor subunit alpha-7 (Homo sapiens) (UniProt P36544); assay: Inhibition of alpha7 nAChR (unknown origin) expressed in Xenopus laevis oocytes assessed as inhibition of acetylcholine-evoked current at 10 uM by voltage clamp technique
Neuronal acetylcholine receptor subunit alpha-7 (Homo sapiens), sequence (P36544 whole entry): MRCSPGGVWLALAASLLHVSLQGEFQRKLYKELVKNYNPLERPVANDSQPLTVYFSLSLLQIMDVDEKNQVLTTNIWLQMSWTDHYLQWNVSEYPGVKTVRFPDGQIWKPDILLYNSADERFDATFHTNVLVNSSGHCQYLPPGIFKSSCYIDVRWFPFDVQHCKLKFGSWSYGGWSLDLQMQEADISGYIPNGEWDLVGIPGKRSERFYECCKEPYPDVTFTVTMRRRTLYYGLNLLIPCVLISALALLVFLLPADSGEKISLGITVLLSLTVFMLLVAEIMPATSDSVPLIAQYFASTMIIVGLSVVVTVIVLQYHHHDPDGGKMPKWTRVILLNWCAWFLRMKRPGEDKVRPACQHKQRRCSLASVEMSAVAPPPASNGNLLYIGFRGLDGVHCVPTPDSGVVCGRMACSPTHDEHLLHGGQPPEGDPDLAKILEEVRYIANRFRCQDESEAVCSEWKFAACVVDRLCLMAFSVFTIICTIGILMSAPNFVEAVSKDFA

[2] = biological target: Neuronal acetylcholine receptor; alpha3/beta4 (Rattus norvegicus) (UniProt P04757+P12392); assay: Antagonist activity at rat alpha3beta4 nAChR expressed in HEK293 cells assessed as inhibition of epibatadine-induced effect at 10 uM after 30 mins by fluorescent membrane potential assay relative to mecamylamine
Outline: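 Rat α3β4 nAChR stably expressed in HEK293 cells; crude, SPE-desalted individual peptides tested at 10 μM in HBSS with membrane potential blue dye, 30 min at 37 °C. Fluorescence change read after epibatidine (0.1 μM). Percent inhibition set against 10 μM mecamylamine taken as 100%.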

[3] = biological target: Neuronal acetylcholine receptor; alpha4/beta2 (Rattus norvegicus) (UniProt P09483+P12390); assay: Displacement of [3H]epibatadine from rat alpha4beta2 nAChR expressed in HEK293 cells up to 10 uM after 2 hrs by betaplate counting analysis
Outline: (§1)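 Membranes from HEK293 cells stably expressing α3β4 or α4β2 nAChR, homogenised in 50 mM Tris pH 7.4 and washed by centrifugation. Incubated 2 h at room temperature with peptide and 0.31 nM [3H]epibatidine; filtered on PEI-soaked glass fibre, counted. Nonspecific binding with 0.1 μM unlabeled epibatidine. Ki by Cheng–Prusoff from IC50.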

[4] = biological target: T1, Neuronal acetylcholine receptor; alpha3/beta4 (Rattus norvegicus, UniProt P04757+P12392); assay: Displacement of [3H]epibatadine from rat alpha3beta4 nAChR expressed in HEK293 cells after 2 hrs by betaplate counting analysis; outline: as §1
T1 sequence (P04757 whole entry): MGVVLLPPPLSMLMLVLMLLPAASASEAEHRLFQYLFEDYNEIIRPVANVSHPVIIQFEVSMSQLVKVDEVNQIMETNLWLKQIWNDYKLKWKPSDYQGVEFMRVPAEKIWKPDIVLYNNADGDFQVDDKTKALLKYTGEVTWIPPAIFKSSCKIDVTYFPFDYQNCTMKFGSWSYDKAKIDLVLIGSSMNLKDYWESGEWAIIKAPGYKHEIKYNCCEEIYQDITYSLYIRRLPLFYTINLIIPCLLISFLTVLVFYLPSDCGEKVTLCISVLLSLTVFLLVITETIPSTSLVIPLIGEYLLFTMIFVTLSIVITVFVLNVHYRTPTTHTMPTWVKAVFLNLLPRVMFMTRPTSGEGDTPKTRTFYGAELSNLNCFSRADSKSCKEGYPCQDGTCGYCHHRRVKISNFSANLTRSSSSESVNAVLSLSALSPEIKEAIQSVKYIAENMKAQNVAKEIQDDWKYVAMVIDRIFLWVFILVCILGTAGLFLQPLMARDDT
T1 sequence (P12392 whole entry): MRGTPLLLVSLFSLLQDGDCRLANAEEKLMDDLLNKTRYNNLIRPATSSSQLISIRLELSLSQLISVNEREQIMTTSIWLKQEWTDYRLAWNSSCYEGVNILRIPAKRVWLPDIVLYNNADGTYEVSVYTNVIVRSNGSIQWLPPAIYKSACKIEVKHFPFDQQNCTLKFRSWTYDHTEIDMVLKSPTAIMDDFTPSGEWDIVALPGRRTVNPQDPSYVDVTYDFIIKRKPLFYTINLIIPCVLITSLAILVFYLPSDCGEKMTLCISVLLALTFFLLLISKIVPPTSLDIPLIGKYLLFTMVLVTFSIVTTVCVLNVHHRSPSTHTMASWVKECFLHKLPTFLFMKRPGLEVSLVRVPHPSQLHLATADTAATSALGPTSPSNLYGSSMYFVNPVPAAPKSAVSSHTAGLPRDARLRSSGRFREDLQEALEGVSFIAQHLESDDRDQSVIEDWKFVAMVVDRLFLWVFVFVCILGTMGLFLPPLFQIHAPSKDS

[5] = biological target: Neuronal acetylcholine receptor; alpha4/beta2 (Rattus norvegicus, UniProt P09483+P12390); assay: Antagonist activity at rat alpha4beta2 nAChR expressed in HEK293 cells assessed as inhibition of epibatadine-induced effect after 30 mins by fluorescent membrane potential assay
Neuronal acetylcholine receptor; alpha4/beta2, sequence (P09483 whole entry): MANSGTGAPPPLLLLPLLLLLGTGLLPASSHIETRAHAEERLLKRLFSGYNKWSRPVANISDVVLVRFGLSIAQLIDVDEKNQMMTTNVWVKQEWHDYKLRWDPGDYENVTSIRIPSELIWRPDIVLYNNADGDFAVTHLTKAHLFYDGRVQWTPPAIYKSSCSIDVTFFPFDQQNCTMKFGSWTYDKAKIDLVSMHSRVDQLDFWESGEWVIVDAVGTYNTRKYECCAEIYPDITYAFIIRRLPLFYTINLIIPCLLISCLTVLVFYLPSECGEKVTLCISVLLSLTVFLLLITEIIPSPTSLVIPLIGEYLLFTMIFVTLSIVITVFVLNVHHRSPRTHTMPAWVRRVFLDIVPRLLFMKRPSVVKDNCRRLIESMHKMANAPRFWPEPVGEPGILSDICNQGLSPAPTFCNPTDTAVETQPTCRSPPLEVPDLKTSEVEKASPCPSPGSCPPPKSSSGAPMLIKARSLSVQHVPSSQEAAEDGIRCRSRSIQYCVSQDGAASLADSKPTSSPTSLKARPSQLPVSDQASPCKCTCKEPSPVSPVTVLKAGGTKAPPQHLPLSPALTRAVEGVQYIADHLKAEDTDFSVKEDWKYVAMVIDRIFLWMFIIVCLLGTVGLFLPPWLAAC
Neuronal acetylcholine receptor; alpha4/beta2, sequence (P12390 whole entry): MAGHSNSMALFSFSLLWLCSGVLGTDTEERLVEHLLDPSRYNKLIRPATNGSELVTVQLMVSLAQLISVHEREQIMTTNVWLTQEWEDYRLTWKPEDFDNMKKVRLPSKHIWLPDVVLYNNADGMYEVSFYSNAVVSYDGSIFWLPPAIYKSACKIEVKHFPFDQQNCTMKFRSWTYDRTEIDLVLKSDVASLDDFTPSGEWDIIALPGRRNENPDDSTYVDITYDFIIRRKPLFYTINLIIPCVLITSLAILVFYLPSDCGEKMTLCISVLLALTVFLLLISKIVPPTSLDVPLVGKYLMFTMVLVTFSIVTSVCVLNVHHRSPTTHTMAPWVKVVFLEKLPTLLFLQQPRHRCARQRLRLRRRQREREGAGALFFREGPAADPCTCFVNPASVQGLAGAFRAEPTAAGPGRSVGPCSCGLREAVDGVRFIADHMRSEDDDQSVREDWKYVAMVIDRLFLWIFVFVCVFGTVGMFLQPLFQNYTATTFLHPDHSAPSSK
Outline: (§2)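 Stably transfected HEK293 lines (KXα3β4R2, KXα3β2R2, KXα4β2R2; rat subunits) grown in DMEM/10% FBS with G-418, plated 24 h before assay. Cells washed with HBSS, peptide added, then membrane potential blue dye, 30 min at 37 °C. Fluorescence (ex 565/em 530 nm) read up to 60 s after epibatidine to 0.1 μM. IC50 from maximal responses across concentrations; n = 4.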

[6] = biological target: Neuronal acetylcholine receptor; alpha3/beta2 (Rattus norvegicus, UniProt P04757+P12390); assay: Antagonist activity at rat alpha3beta2 nAChR expressed in HEK293 cells assessed as inhibition of epibatadine-induced effect after 30 mins by fluorescent membrane potential assay; outline: as §2
Neuronal acetylcholine receptor; alpha3/beta2, sequence (P04757 whole entry): as the sequence (P04757 whole entry) above
Neuronal acetylcholine receptor; alpha3/beta2, sequence (P12390 whole entry): as the sequence (P12390 whole entry) above

[7] = biological target: T1, Neuronal acetylcholine receptor; alpha3/beta4; assay: Antagonist activity at rat alpha3beta4 nAChR expressed in HEK293 cells assessed as inhibition of epibatadine-induced effect after 30 mins by fluorescent membrane potential assay; outline: as §2
[8] = biological target: T2, Neuronal acetylcholine receptor; alpha3/beta4 (Homo sapiens, UniProt P30926+P32297); assay: Inhibition of human alpha3beta4 nAChR expressed in Xenopus laevis oocytes by two-electrode voltage clamp technique
T2 sequence (P30926 whole entry): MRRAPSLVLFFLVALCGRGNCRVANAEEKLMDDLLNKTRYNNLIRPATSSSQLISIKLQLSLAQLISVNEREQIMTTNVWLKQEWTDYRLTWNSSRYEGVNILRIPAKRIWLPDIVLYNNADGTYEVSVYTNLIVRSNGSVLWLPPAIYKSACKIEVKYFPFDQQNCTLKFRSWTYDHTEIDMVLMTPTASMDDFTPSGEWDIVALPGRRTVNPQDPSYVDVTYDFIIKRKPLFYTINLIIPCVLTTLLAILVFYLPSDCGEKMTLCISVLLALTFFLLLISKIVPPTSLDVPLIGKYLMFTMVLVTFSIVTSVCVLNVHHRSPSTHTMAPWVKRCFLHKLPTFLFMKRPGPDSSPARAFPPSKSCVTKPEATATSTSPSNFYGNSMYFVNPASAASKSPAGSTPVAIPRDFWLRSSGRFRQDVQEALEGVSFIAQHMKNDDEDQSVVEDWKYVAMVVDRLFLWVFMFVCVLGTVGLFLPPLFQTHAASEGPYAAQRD
T2 sequence (P32297 whole entry): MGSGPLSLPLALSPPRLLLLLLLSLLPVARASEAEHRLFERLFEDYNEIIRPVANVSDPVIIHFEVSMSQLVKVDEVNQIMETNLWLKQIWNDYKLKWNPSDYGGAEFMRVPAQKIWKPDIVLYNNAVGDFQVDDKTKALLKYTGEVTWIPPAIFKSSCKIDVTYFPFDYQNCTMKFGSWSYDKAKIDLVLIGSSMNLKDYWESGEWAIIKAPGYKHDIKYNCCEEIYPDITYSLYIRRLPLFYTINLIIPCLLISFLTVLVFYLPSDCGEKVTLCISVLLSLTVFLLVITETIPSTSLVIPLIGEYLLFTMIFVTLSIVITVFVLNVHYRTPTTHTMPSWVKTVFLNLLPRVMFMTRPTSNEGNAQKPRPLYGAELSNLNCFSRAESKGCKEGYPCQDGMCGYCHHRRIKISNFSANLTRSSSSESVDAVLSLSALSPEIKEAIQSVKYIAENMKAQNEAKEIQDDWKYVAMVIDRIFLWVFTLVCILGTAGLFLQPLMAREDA

[9] = biological target: Neuronal acetylcholine receptor; alpha3/beta2 (Homo sapiens) (UniProt P17787+P32297); assay: Inhibition of alpha3beta2 nAChR (unknown origin) expressed in Xenopus laevis oocytes assessed as inhibition of acetylcholine-evoked current up to 10 uM by voltage clamp technique
Homo sapiens = species on record: Homo sapiens; assay: Selectivity for alpha3beta4 nAChR (unknown origin) expressed in Xenopus laevis oocytes over alpha3beta2 nAChR (unknown origin) expressed in Xenopus laevis oocytes
[10] = biological target: T2, Neuronal acetylcholine receptor; alpha3/beta4; assay: Inhibition of alpha3beta4 nAChR (unknown origin) expressed in Xenopus laevis oocytes assessed as inhibition of acetylcholine-evoked current at 10 uM by voltage clamp technique
[11] = biological target: T2, Neuronal acetylcholine receptor; alpha3/beta4; assay: Inhibition of alpha3beta4 nAChR (unknown origin) expressed in Xenopus laevis oocytes assessed as inhibition of acetylcholine-evoked current by voltage clamp technique
Outline: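 Oocytes expressing α3 chimera/β4 nAChR, voltage-clamped at ~22 °C. Concentrations below 1 μM perfused, with 1 s ACh pulses every 1 min; 1 μM and above given as a 5 min static bath. Lowest concentration tested 10 nM. IC50 from a concentration–response curve with top and bottom fixed at 100 and 0; n = 3–5 oocytes per concentration.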

Compound	inhibition [1]	inhibition [2] [%]	Activity [3]	Ki [4] [µM]	IC50 [5] [µM]	IC50 [6] [µM]	IC50 [7] [µM]	IC50 [8] [µM]	inhibition [9]	Selectivity ratio (Homo sapiens)	inhibition [10] [%]	inhibition [11]
CCC[C@@H]1NC(=O)[C@H](CC)NC(=O)[C@H](Cc2ccccc2)NC(=O)[C@@H]2CSSC[C@H](NC(=O)CN)C(=O)N[C@@H](CSSC[C@@H](C(=O)O)NC(=O)[C@H](Cc3ccc(O)cc3)NC1=O)C(=O)N[C@@H](CO)C(=O)N[C@@H](Cc1cnc[nH]1)C(=O)N1CCC[C@H]1C(=O)N1CCC[C@H]1C(=O)N2 (H-GCCSHPPCF[Abu][Nva]YC-OH; disulfide 2-8, 3-13)	49.8%	92.6	inactive	0.794	> 10	> 10	0.298	–	–	–	–	–
CC[C@H](C)[C@@H]1NC(=O)[C@H](Cc2cnc[nH]2)NC(=O)[C@H](CCC(N)=O)NC(=O)[C@H](CC(N)=O)NC(=O)[C@H](CC(N)=O)NC(=O)CNC(=O)[C@H](C)NC(=O)[C@@H]2CSSC[C@H](NC(=O)CN)C(=O)N[C@@H](CSSC[C@@H](C(=O)O)NC1=O)C(=O)N[C@@H](CO)C(=O)N[C@@H](Cc1cnc[nH]1)C(=O)N1CCC[C@H]1C(=O)N[C@@H](C)C(=O)N2	–	–	–	–	–	–	–	0.755	–	–	–	–
CCCC[C@@H]1NC(=O)[C@H](CO)NC(=O)[C@@H]2CSSC[C@@H](C(=O)O)NC(=O)[C@H](Cc3ccc(O)cc3)NC(=O)[C@H](CCC)NC(=O)[C@H](CC)NC(=O)[C@H](Cc3ccccc3)NC(=O)[C@H](CSSC[C@H](NC(=O)CN)C(=O)N2)NC(=O)[C@@H]2CCCN2C(=O)[C@@H]2CCCN2C1=O (H-GCCS[Nle]PPCF[Abu][Nva]YC-OH; disulfide 2-8, 3-13)	inactive	96.4	inactive	1.11	> 10	> 10	0.345	–	–	–	–	–
CCC[C@@H]1NC(=O)[C@H](CC)NC(=O)[C@H](Cc2ccccc2)NC(=O)[C@@H]2CSSC[C@H](NC(=O)CN)C(=O)N[C@@H](CSSC[C@@H](C(=O)O)NC(=O)[C@H](Cc3ccc(O)cc3)NC1=O)C(=O)N[C@@H](CO)C(=O)N[C@@H](Cc1cnc[nH]1)C(=O)N1CCC[C@H]1C(=O)N[C@@H](CC)C(=O)N2 (H-GCCSHP[Abu]CF[Abu][Nva]YC-OH; disulfide 2-8, 3-13)	inactive	109	inactive	0.27	> 10	> 10	0.183	–	inactive	> 1000	75	Dose-dependent effect
